Experiments:
[1] = Antioxidant activity assessed as DPPH radical scavenging activity incubated in dark for 30 mins; format: functional
In short: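 Samples (0.4 mM stock, 5–40 µL series) and DPPH (2 mM stock, 20 µL) in ethanol, made to 200 µL with ethanol; incubated 30 min in dark at 37 °C; absorbance at 517 nm. Ethanol replaced sample as blank.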

[2] = Antioxidant activity assessed as ABTS radical scavenging activity after 30 mins; format: functional
In short: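 ABTS radical generated by 7 mM ABTS plus 2.4 mM potassium persulfate, 12 h dark at room temperature, diluted in ethanol to OD 0.700 at 734 nm. Samples at several concentrations mixed with ABTS+ solution, 30 min at 37 °C, read at 734 nm; ethanol blank; percent scavenging calculated relative to blank.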

[3] = Antioxidant activity assessed as ferric ion reducing activity by measuring Fe2+ levels using fe3+-TPTZ at 375 ug/ml after 30 mins by FRAP assay; format: functional
In short: (§1)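 FRAP reagent: 300 mM acetate buffer pH 3.6, 10 mM TPTZ in 40 mM HCl, 20 mM FeCl3. Sample (3000, 1500, 750, 375 µg/mL solutions) mixed with reagent, 30 min at 37 °C, absorbance 593 nm. Values expressed as µM Fe2+ from FeSO4 calibration curve (5–450 µM).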

[4] = Antioxidant activity assessed as ferric ion reducing activity by measuring Fe2+ levels using fe3+-TPTZ at 750 ug/ml after 30 mins by FRAP assay; format: functional; in short: as §1
[5] = Antioxidant activity assessed as ferric ion reducing activity by measuring Fe2+ levels using fe3+-TPTZ at 1500 ug/ml after 30 mins by FRAP assay; format: functional; in short: as §1
[6] = Antioxidant activity assessed as ferric ion reducing activity by measuring Fe2+ levels using fe3+-TPTZ at 3000 ug/ml after 30 mins by FRAP assay; format: functional; in short: as §1
[7] = Antiinflammatory activity in mouse RAW264.7 cells assessed as inhibition of LPS-induced nitric oxide production after 24 hrs by Griess assay; format: functional, cell-based; details: RAW264.7, 24 h
In short: (§2)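 RAW264.7 cells (5 × 10^5/mL) pre-treated with samples at 100, 50, 10 or 1 µM, then LPS (100 ng/mL) for 24 h. Nitrite in medium measured by mixing with equal volume Griess reagent (1% sulfanilamide in 5% H3PO4, 0.1% N-naphthyl-ethylenediamine), 10 min at 37 °C, absorbance 540 nm; quantified against NaNO2 standard curve; minocycline as positive control.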

[8] = Antiinflammatory activity in mouse RAW264.7 cells assessed as inhibition of LPS-induced TNFalpha production after 24 hrs by ELISA; format: functional, cell-based; details: RAW264.7, 24 h
In short: (§3)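 RAW264.7 cells plated at 5 × 10^5/mL, pre-treated with samples at 100, 50, 10 or 1 µM, then stimulated with LPS (100 ng/mL) for 24 h. TNF-α in the medium measured by ELISA kit per manufacturer's instructions and quantified from a standard curve; silybin as positive control.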

[9] = species: Mus musculus; test: Cytotoxicity against mouse RAW264.7 cells assessed as effect on cell viability at 100 uM preincubated for 1 hr followed by LPS stimulation measured after 24 hrs by MTT assay; format: toxicity, cell-based; details: raw264.7, 24 h
In short: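 RAW264.7 cells in DMEM with 10% FBS and penicillin/streptomycin at 37 °C, 5% CO2, seeded 5 × 10^5 cells/well; treated with samples (100 µM) 1 h, then LPS (100 ng/mL) 24 h. MTT (0.25 mg/mL) added for 4 h; formazan read at 540 nm; untreated cells as control.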

[10] = Antiinflammatory activity in mouse RAW264.7 cells assessed as inhibition of LPS-induced nitric oxide production at 1 uM after 24 hrs by Griess assay relative to control; format: functional; details: RAW264.7, 24 h; in short: as §2
[11] = Antiinflammatory activity in mouse RAW264.7 cells assessed as inhibition of LPS-induced nitric oxide production at 10 uM after 24 hrs by Griess assay relative to control; format: functional; details: RAW264.7, 24 h; in short: as §2
[12] = Antiinflammatory activity in mouse RAW264.7 cells assessed as inhibition of LPS-induced nitric oxide production at 50 uM after 24 hrs by Griess assay relative to control; format: functional; details: RAW264.7, 24 h; in short: as §2
[13] = Antiinflammatory activity in mouse RAW264.7 cells assessed as inhibition of LPS-induced nitric oxide production at 100 uM after 24 hrs by Griess assay relative to control; format: functional; details: RAW264.7, 24 h; in short: as §2
[14] = Antiinflammatory activity in mouse RAW264.7 cells assessed as inhibition of LPS-induced TNFalpha production at 1 uM after 24 hrs by ELISA relative to control; format: functional; details: RAW264.7, 24 h; in short: as §3
[15] = Antiinflammatory activity in mouse RAW264.7 cells assessed as inhibition of LPS-induced TNFalpha production at 10 uM after 24 hrs by ELISA relative to control; format: functional; details: RAW264.7, 24 h; in short: as §3
[16] = Antiinflammatory activity in mouse RAW264.7 cells assessed as inhibition of LPS-induced TNFalpha production at 50 uM after 24 hrs by ELISA relative to control; format: functional; details: RAW264.7, 24 h; in short: as §3
[17] = Antiinflammatory activity in mouse RAW264.7 cells assessed as inhibition of LPS-induced TNFalpha production at 100 uM after 24 hrs by ELISA relative to control; format: functional; details: RAW264.7, 24 h; in short: as §3

| IC50 [1] [µM] | IC50 [2] [µM] | IC50 [7] [µM] | IC50 [8] [µM] | SMILES | Activity [3] [µmol/L] | Activity [4] [µmol/L] | Activity [5] [µmol/L] | Activity [6] [µmol/L] | Activity [9] | inhibition at 1 µM [10] [%] | inhibition at 10 µM [11] [%] | inhibition at 50 µM [12] [%] | inhibition at 100 µM [13] [%] | inhibition at 1 µM [14] [%] | inhibition at 10 µM [15] [%] | inhibition at 50 µM [16] [%] | inhibition at 100 µM [17] [%] |
| --- | --- | --- | --- | --- | --- | --- | --- | --- | --- | --- | --- | --- | --- | --- | --- | --- | --- |
| 56.8 | 7.9 | 76.3 | > 100 | CCO[C@H](c1ccc(O[C@@H](CO)[C@@H](O)c2ccc(O)c(OC)c2)c(OC)c1)[C@H](CO)c1ccc(O)c(OC)c1 | 33.5 | 65.1 | 108 | 135 | Non-Toxic | 3.7 | 15.5 | 44.1 | 55.1 | 0.4 | -1.9 | 14.2 | 27.7 |
| 81.6 | 6.3 | 80.5 | > 100 | CCO[C@H](c1ccc(O[C@@H](CO)[C@@H](OC)c2ccc(O)c(OC)c2)c(OC)c1)[C@H](CO)c1ccc(O)c(OC)c1 | 34.5 | 66.3 | 99.2 | 129 | Non-Toxic | 2.5 | 16.1 | 37.2 | 56.2 | 0.2 | 2.1 | 13.2 | 22.5 |

From ChEMBL document CHEMBL3864147, “Antioxidant and anti-inflammatory neolignans from the seeds of hawthorn” (Bioorg Med Chem Lett, 2016)
